Species on record: Homo sapiens
Test: Selectivity ratio of Ki for human MKP5 to Ki for human STEP
How it was run: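 STEP, CD45, LAR and TC-PTP used pNPP (500 μM) in imidazole/NaCl pH 7.0 with Triton X-100, read at 405 nm for 20 min. MKP5 used DiFMUP in Tris-HCl pH 8.0. The enzyme's own pNPP KM was used in analysis; ratio of the Ki values.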

O=P(O)(O)[C@H](O)c1ccc(-c2cccc([C@@H](O)c3ccc(Cl)c(Cl)c3)c2)cc1
Ratio Ki: 41
